The source of these data is ChEMBL document CHEMBL1146388, “1-Arylpiperazinyl-4-cyclohexylamine derived isoindole-1,3-diones as potent and selective alpha-1a/1d adrenergic receptor ligands” (Bioorg Med Chem Lett, 2007).

pKi: −log10 of the molar value.

The species entered for one test is Homo sapiens. Description: Selectivity ratio, Ki for human adrenergic alpha-1b receptor to Ki for human adrenergic alpha-1d receptor. The method, boiled down: (§1)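 Competition binding against 125I-HEAT on COS cell membranes expressing cloned human α1a-, α1b- or α1d-adrenergic receptor. Affinities are reported as Ki (nM). Selectivity is expressed as Ki(α1b)/Ki(α1a) and Ki(α1b)/Ki(α1d).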

Test [1] has as its target Adrenergic receptors; alpha-1 A & B (Homo sapiens) (UniProt P35348+P35368). Description: Selectivity ratio, Ki for human adrenergic alpha-1b receptor to Ki for human adrenergic alpha-1a receptor. The class given is protein assay. The essentials: as §1
Test [2] deals with T1, Alpha-1D adrenergic receptor (Homo sapiens, UniProt P25100).
T1 sequence (P25100 whole entry): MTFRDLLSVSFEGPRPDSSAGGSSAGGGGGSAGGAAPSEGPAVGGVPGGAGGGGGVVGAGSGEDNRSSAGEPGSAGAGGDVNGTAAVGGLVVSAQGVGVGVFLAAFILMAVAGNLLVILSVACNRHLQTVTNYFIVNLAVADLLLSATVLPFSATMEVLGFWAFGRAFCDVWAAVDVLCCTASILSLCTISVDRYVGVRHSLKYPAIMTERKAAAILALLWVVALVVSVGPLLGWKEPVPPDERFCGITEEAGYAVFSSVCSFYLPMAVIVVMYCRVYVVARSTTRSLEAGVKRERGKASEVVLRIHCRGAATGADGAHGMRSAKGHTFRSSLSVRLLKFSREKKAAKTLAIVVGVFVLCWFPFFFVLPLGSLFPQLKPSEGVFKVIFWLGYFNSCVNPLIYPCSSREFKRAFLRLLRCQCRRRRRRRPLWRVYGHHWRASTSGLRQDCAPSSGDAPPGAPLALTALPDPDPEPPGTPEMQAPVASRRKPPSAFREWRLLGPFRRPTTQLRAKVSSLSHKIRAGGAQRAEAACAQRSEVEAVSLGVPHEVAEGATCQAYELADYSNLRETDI
In words: Displacement of [125]HEAT from human adrenergic alpha-1d receptor expressed in COS cells.

Test [3] has as its target T2, Alpha-1B adrenergic receptor (Homo sapiens, UniProt P35368).
T2 sequence (P35368 whole entry): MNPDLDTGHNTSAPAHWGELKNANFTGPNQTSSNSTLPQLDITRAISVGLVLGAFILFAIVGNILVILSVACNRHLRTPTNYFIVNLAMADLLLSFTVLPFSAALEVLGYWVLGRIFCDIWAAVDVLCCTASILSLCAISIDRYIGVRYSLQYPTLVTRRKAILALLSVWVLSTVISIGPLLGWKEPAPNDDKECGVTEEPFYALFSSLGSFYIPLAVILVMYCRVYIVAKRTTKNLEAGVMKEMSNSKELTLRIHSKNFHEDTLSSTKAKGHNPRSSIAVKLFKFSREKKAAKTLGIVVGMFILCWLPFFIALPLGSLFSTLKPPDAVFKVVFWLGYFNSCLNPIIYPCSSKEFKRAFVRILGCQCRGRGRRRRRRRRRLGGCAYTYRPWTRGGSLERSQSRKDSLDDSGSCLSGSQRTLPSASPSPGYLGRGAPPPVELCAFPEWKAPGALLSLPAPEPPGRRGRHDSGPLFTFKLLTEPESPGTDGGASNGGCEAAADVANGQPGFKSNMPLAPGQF
Description: Displacement of [125]HEAT from human adrenergic alpha-1b receptor expressed in COS cells.

Test [4] addresses T3, Alpha-1A adrenergic receptor (Homo sapiens, UniProt P35348).
T3 sequence (P35348 whole entry): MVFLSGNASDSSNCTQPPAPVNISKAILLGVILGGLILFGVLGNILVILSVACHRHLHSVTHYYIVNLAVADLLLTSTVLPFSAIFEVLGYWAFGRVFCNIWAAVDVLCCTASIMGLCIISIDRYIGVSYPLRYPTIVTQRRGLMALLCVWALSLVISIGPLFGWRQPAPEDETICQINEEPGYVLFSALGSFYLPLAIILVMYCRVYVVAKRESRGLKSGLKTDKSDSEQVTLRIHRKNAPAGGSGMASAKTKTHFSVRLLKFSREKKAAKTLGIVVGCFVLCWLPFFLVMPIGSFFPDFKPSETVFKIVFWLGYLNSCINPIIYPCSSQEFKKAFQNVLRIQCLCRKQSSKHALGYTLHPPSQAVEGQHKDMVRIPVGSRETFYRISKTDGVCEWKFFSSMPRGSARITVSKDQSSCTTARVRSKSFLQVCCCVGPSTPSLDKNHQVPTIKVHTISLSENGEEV
Description: Displacement of [125]HEAT from human adrenergic alpha-1a receptor expressed in COS cells.

For the compound `CC(C)Oc1ccccc1N1CCN(C2CCC(N3C(=O)c4ccc5ccc(F)cc5c4C3=O)CC2)CC1` (stereo in doubt; 6g) [listing 1 of 2 here], the Ratio Ki was 93 in the test filed under Homo sapiens and 12 in test [1].

Consider `CC(C)Oc1ccccc1N1CCN(C2CCC(N3C(=O)c4cc(Cl)c(Cl)cc4C3=O)CC2)CC1` (stereo not drawn), for which the Ratio Ki came out at 3610 in the test filed under Homo sapiens and 401 in test [1]. Moreover, the negative-log Ki (pKi) (usually −log10 of the Ki, conventionally taken in molar units) in test [2] was 9.52.

Turning to `CC(C)Oc1ccccc1N1CCN(C2CCC(N3C(=O)c4ccc5ccccc5c4C3=O)CC2)CC1` (stereo not drawn), the Ratio Ki in the test filed under Homo sapiens stood at 75; in test [1], 8. Moreover, the pKi was 7.82 in test [3], 8.74 in test [4] and 9.70 in test [2].

Take `CC(C)Oc1ccccc1N1CCN(C2CCC(N3C(=O)c4ccc5ccc(F)cc5c4C3=O)CC2)CC1` (stereo in doubt; 6f) [listing 1 of 2 here]: the Ratio Ki came out at 16 in the test filed under Homo sapiens and 18 in test [1].

`CC(C)Oc1ccccc1N1CCN(C2CCC(N3C(=O)c4ccncc4C3=O)CC2)CC1` (stereo not drawn): the Ratio Ki in the test listed under Homo sapiens was 28; in test [1], 56. Besides, the figures for the pKi in test [4] and in test [2] were 9.40 and 9.10, respectively.

For `CC(C)Oc1ccccc1N1CCN(C2CCC(N3C(=O)c4cccnc4C3=O)CC2)CC1` (stereo not drawn), the Ratio Ki in the test filed under Homo sapiens came out at 30; in test [1], 56. Also, the negative-log Ki (pKi) was 9.10 in test [4] and 8.82 in test [2].

As for `CC(C)Oc1ccccc1N1CCN(C2CCC(N3C(=O)c4cccc(F)c4C3=O)CC2)CC1` (stereo in doubt; 6c) [listing 1 of 2 here], the Ratio Ki in the test filed under Homo sapiens turned out to be 200; in test [1], 90.

On to `CC(C)Oc1ccccc1N1CCN(C2CCC(N3C(=O)c4ccc5ccc(F)cc5c4C3=O)CC2)CC1` (stereo in doubt; 6g) [listing 2 of 2 here], for which the values for the pKi in test [3], in test [4] and in test [2] were 7.33, 8.41 and 9.30, respectively.

As for `CC(C)Oc1ccccc1N1CCN(C2CCC(N3C(=O)c4cccc(F)c4C3=O)CC2)CC1` (stereo in doubt; 6d) [listing 1 of 2 here], the values for the Ratio Ki (in the test listed under Homo sapiens; in test [1]) were 9 and 127, respectively.

Take `CC(C)Oc1ccccc1N1CCN(C2CCC(N3C(=O)c4cccc(F)c4C3=O)CC2)CC1` (stereo in doubt; 6d) [listing 2 of 2 here]: the negative logarithm of the Ki (pKi) in test [3] was 6.90; in test [4], 9.00; in test [2], 7.83.

`CC(C)Oc1ccccc1N1CCN(C2CCC(N3C(=O)c4c(F)c(F)c(F)c(F)c4C3=O)CC2)CC1` (stereo not drawn): the figures for the Ratio Ki (in the test filed under Homo sapiens; in test [1]) were 136 and 109, respectively.

Regarding `CC(C)Oc1ccccc1N1CCN(C2CCC(N3C(=O)c4ccc5ccc(F)cc5c4C3=O)CC2)CC1` (stereo in doubt; 6f) [listing 2 of 2 here], the pKi in test [3] is 6.57; in test [4], 7.82; in test [2] it was 7.79.

On to `CC(C)Oc1ccccc1N1CCN(C2CCC(N3C(=O)c4cccc(F)c4C3=O)CC2)CC1` (stereo in doubt; 6c) [listing 2 of 2 here], for which the negative-log Ki (pKi) in test [3] is 7.74; in test [4] it was 9.70; in test [2], 10.05.
